Source: PubChem (several laboratories)
Gli-Sufu antag: Gli-Sufu pathway antagonists, primary screen, luciferase luminescence, Sufu-KO-LIGHT cells, uHTS; Sufu-KO-LIGHT fibroblasts, Gli luciferase reporter luminescence; inhibition, % at 5 µM; actives 0.74% (n = 340,000);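 active means inhibition above about 55%, limit read from the data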;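 further: 0% = DMSO-treated cells and 100% = wells with medium but no cells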
Jurkat NFkB inh: inhibitors of induced NF-kB luciferase reporter, primary screen, TCR NF-kB activation inhibitor project, cell-based, luminescence, uHTS. AID 435003, 2010. actives 0.53% (n = 330,000). inhibition, % at 4 µM. Jurkat, PMA/ionomycin-induced NF-kB luciferase reporter; in the data active means inhibition above about 50%
GalR3 antag: GalR3 antagonists in HEK293 cells, primary screen, cell-based, fluorescence readout | Galanin receptor type 3 (Homo sapiens), O60755 | HEK293 GalR3-CNG cAMP membrane potential fluorescence; galR3 body fused to GalR1 C-terminus | inhibition, % at 3 µM | actives 0.44% (n = 360,000);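 active means inhibition above the screen-wide average plus 3 SD, cut at about 13% in these data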;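 further: forskolin and galanin both at EC90 stimulate the cells; cAMP rise reported by CNG channel membrane potential dye signal; 0% = forskolin plus galanin with DMSO and 100% = forskolin alone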
Target sequence (O60755 1-299 limits assumed): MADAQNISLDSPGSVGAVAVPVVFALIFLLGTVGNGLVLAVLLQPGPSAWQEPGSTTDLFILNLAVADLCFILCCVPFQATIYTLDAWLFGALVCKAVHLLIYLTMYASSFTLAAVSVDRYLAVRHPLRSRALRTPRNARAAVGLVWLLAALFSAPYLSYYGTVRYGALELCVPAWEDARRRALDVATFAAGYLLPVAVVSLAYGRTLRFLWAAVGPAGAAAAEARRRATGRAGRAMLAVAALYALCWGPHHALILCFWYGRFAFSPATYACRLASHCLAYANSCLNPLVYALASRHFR
697 NFkB inh: inhibitors of PMA/ionomycin-induced NF-kB reporter, 697 cells, primary screen, B-cell NF-kB inhibitor project, cell-based, luminescence, uHTS | 697 B-cell NF-kB luciferase reporter, 16 h | inhibition, % at 4 µM | actives 0.33% (n = 330,000) | AID 435022, 2010; in the data active means inhibition above about 35%
NR2E3 ag-1: NR2E3 agonists in two-hybrid cells, primary screen, cell-based, luminescence, CHO-S, Gal4-NCOR/VP16-NR2E3 | inhibition of corepressor binding, % at 3.98 µM | AID 602229, 2012 | luciferase | actives 0.35% (n = 360,000) | Photoreceptor-specific nuclear receptor (Homo sapiens), Q9Y5X4;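 active means inhibition above the mean of all tested compounds plus 3 SD, cut at about 70% in these data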;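 further: 0% = DMSO with NR2E3 transfected cells and 100% = cells lacking NR2E3 construct; higher means lower luciferase signal from less NR2E3 corepressor binding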
NR2E3 ag-2: inhibitors of NR2E3-RetCOR corepressor binding, primary screen, NR2E3 agonist project, biochemical, TR-FRET, GST-NR2E3, biotin-RetCOR. Photoreceptor-specific nuclear receptor (Homo sapiens), Q9Y5X4. AID 2300, 2010. actives 0.12% (n = 320,000). 1536-well. inhibition of corepressor binding, % at 4.78 µM;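 active means percent inhibition above the cutoff of mean plus 3 SD of all tested compounds, set per screening campaign, cut at about 20% in these data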;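 further: 0% = DMSO wells and 100% = biotin wells as full block of FRET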
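Assay system: NR2E3–RetCOR corepressor complex. Quantity: 1.35 nM GST-NR2E3. Buffer or medium: pH 7.5 Tris-based buffer. Reagent: biotinylated RetCOR corepressor at 7 nM final. Schedule: 5 h at 4 °C. Detection: TR-FRET, emission read at 617 and 671 nm. Replicates: one well per compound, singlicate testing.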
Gli-Sufu confirm: Gli-SUFU pathway antagonists, confirmation, single concentration, luciferase luminescence, Sufu-KO-LIGHT cells. actives 40% (n = 2,500). Gli luciferase reporter. shares compounds with Gli-Sufu antag. inhibition, % at 5 µM;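 active means mean inhibition at 5 µM reaching about 45%, limit read from the data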;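 further: plate controls were DMSO-treated cells for no effect and wells lacking cells for full effect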
SufuKO cytotox: cytotoxicity in Sufu-KO-LIGHT cells, confirmation, cytotoxicity control for Gli-SUFU antagonist project, cell-based, ATP luminescence, single concentration; actives 32% (n = 2,500); cytotoxicity, % at 5 µM; AID 651994, 2013; shares compounds with Gli-Sufu antag;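 active means mean cytotoxicity at 5 µM above about 25%, limit read from the data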;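 further: cells exposed to compound overnight for roughly 16 to 18 hours; plate controls were DMSO wells with cells for no effect and medium without cells for full effect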
Wnt3a counter: Wnt3a reporter signal inhibition, confirmation, counter-screen for Gli-SUFU antagonist project, Wnt-LIGHT cells, luminescence, single concentration; actives 20% (n = 2,500); inhibition, % at 6.25 µM; shares compounds with Gli-Sufu antag; Wnt3a-driven luciferase reporter;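 active means mean inhibition above about 25%, limit read from the data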
Starred values were filed as active, the others as inactive; x = no result given. In the library only some 1.8% were active in any assay of this set; here they are far more common.

SMILES	Gli-Sufu antag	Jurkat NFkB inh	GalR3 antag	697 NFkB inh	NR2E3 ag-1	NR2E3 ag-2	Gli-Sufu confirm	SufuKO cytotox	Wnt3a counter
CCN(CC)c1nc2cc(OC)ccc2cc1C#N	-26	0	-4	13	-24	2	x	x	x
CCNC(=S)N(CCN(C)C)Cc1cc2cc(OCC)ccc2[nH]c1=O	60*	9	2	-7	-3	-1	23	12	-8
CC1(C)COCN1C(=O)c1ccc(C#N)cc1	52	-6	-11	6	6	1	10	20	2
FC(F)(F)c1cnc(Sc2nnc(-c3cccs3)n2CC2CCCO2)c(Cl)c1 (configuration not stated)	51	-5	0	5	7	2	11	24	-28
C/C(=N\NC(=O)c1ccccc1O)c1c(O)cc(C)oc1=O	58*	-6	-4	-26	-18	-1	4	-2	-40
Cn1c(C(=O)NC2CCCC2)cc2c(=O)n(C)c3ccccc3c21	99*	x	2	x	-4	5	31	14	-22
COn1c(SCc2ccc(Cl)cc2)nc2ccccc2c1=O	9	-5	-5	14	-12	1	x	x	x
Cc1nc2ncccn2c1-c1csc(Nc2ccc(N(C)C)cc2)n1	62*	x	5	x	2	x	57*	45*	-90
Cc1onc(-c2ccccc2)c1C(=O)NC(=S)NNC(=O)c1ccccc1O	-10	12	-1	-17	12	1	x	x	x
Cc1ccc2oc(-c3cccc(N)c3)nc2c1	-116	-96	-1	-139	-170	-2	x	x	x
Cc1csc(NC(=O)CCc2nc3ccccc3s2)n1	99*	-6	-3	3	-34	0	10	6	-39
O=C(Cn1cnc2ccccc21)Nc1cccc(S(=O)(=O)N2CCCC2)c1	54	28	x	-1	12	-1	53*	14	17
CC(C)C(=O)N1CCN(c2ccccc2NC(=O)COc2ccc(C3CCCCC3)cc2)CC1	8	10	-7	-27	-6	x	x	x	x
